Where two headings read alike, the source gives them in different places.
Tests used:
[1] = Plasma pharmacokinetics of AZD4635 and active metabolite in patients; assay type: in vivo, human; conditions: for half-life: plasma, oral
NSCLC (post-IO) = assay: Tumor response; assay type: in vivo, human
[2] = tested on: metastatic castration-resistant prostate cancer (mCRPC); assay type: in vivo, human
Method in brief: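 For the signature, baseline whole-blood RNA (PAXgene) was hybridized (25–100 ng) to a 770-gene NanoString panel and ComBat batch-corrected. The score was the median of normalized log2 expression of 14 adenosine genes; the cohort median split high from low.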

[3] = tested on: intratumoral adenosine signaling; conditions: ref [12], cited from earlier work

SMILES: Cc1cc(-c2nnc(N)nc2-c2ccc(F)cc2)cc(Cl)n1 [AZD4635]
- Accumulation in exposure (Cmax and AUC) ([1]; following multiple dosing): minimal accumulation
- PK profile ([1]; human, in vivo): linear and dose-proportional
- half-life ([1]; human, median t1/2, after a single dose, across doses): 7.92 to 14.5 h
- half-life ([1]; human, t1/2, overall (range, 11–24 hours)): ~14 h
- Best response of SD (NSCLC (post-IO); NSCLC): 5 (33.3%) n (%)
- Disease control at 22 Weeks, Yes (NSCLC (post-IO); NSCLC Post-IO): 1 (6.7%) n (%)
- Median PFS [2]: 10.1 weeks
- PFS probability at 24 weeks [2]: 24.2%
- PFS probability at 24 weeks ([2]; AZD4635 monotherapy or plus durvalumab, high blood-adenosine signature): 48.9%
- PFS probability at 24 weeks ([2]; AZD4635 monotherapy or plus durvalumab, low blood-adenosine signature): 20.6%
- Patients with concordant increases in gene-expression signatures of cytolytic activity and IFNG signaling ([3]; among the 5 patients with decreased adenosine signaling): 4 patients
- Patients in whom intratumoral adenosine signaling decreased ([3]; nanosuspension 75 or 100 mg, 2 weeks of monotherapy, of 7 patients): 5 patients

Reference: article PMC9660540 (Clinical Cancer Research, 2022)
